Experimental data as given in ChEMBL document CHEMBL3576825, “Antineoplastic agents. 600. From the South Pacific Ocean to the silstatins” (J Nat Prod, 2015).

Tests used:
[1] = Cytotoxicity against human BxPC3 cells after 48 hrs by sulforhodamine B assay; assay type: functional; details: BXPC-3, 48 h
In short: (§1)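 NCI standard SRB protocol. Cells were seeded in 5% FBS/RPMI-1640 and incubated 24 h, then given serial dilutions of compound for 48 h. Plates were fixed with trichloroacetic acid, stained with sulforhodamine B and read by microplate reader. GI50, the concentration giving a 50% reduction in net protein increase, was calculated from optical density data.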

NCI-H460 = assay: Cytotoxicity against human NCI-H460 cells after 48 hrs by sulforhodamine B assay; assay type: functional; details: NCI-H460, 48 h; in short: as §1
MCF7 = assay: Cytotoxicity against human MCF7 cells after 48 hrs by sulforhodamine B assay; assay type: functional; details: MCF7, 48 h; in short: as §1
[2] = Cytotoxicity against human KM20L2 cells after 48 hrs by sulforhodamine B assay; assay type: functional; details: KM-20L2, 48 h; in short: as §1
DU-145 = assay: Cytotoxicity against human DU145 cells after 48 hrs by sulforhodamine B assay; assay type: functional; details: DU-145, 48 h; in short: as §1
SF-268 = assay: Cytotoxicity against human SF268 cells after 48 hrs by sulforhodamine B assay; assay type: functional; details: SF-268, 48 h; in short: as §1
[3] = Cytotoxicity against human CRL2221 cells after 48 hrs by sulforhodamine B assay; assay type: cell-based
[4] = Cytotoxicity against human MCF10A cells after 48 hrs by sulforhodamine B assay; assay type: cell-based, MCF-10A

CC[C@H](C)[C@H]1OC(=O)[C@H](C(C)C)NC(=O)[C@H](C)OC(=O)[C@@H](C(C)C)NC(=O)[C@@H]([C@@H](C)CC)OC(=O)[C@H](C(C)C)NC(=O)[C@H](C)OC(=O)[C@@H](C(C)C)NC(=O)[C@@H]([C@@H](C)CC)OC(=O)[C@H](C(C)C)NC(=O)[C@H](C)OC(=O)[C@@H](C(C)C)NC1=O [BACILLISTATIN 1]
GI50 [1]: 0.82 nM
GI50 (NCI-H460): 1.2 nM
GI50 (MCF7): 0.53 nM
GI50 [2]: 0.75 nM
GI50 (DU-145): 1.3 nM
GI50 (SF-268): 0.39 nM

CC(C)C[C@H]1OC(=O)[C@H](C(C)C)NC(=O)[C@H](C)OC(=O)[C@@H](C(C)C)NC(=O)[C@@H](CC(C)C)OC(=O)[C@H](C(C)C)NC(=O)[C@H](C)OC(=O)[C@@H](C(C)C)NC(=O)[C@@H](CC2CCCCC2)OC(=O)[C@H](Cc2ccc(OC(C)(C)C)cc2)NC(=O)[C@H](C)OC(=O)[C@@H](C(C)C)NC1=O
GI50 [1]: 68 nM
GI50 (NCI-H460): 91 nM
GI50 (MCF7): 24 nM
GI50 [2]: 40 nM
GI50 (DU-145): 30 nM
GI50 (SF-268): 46 nM

CC(C)C[C@H]1OC(=O)[C@H](Cc2ccc(OC(C)(C)C)cc2)NC(=O)[C@H](C)OC(=O)[C@@H](C(C)C)NC(=O)[C@@H](CC(C)C)OC(=O)[C@H](C(C)C)NC(=O)[C@H](C)OC(=O)[C@@H](C(C)C)NC(=O)[C@@H](CC(C)C)OC(=O)[C@H](C(C)C)NC(=O)[C@H](C)OC(=O)[C@@H](C(C)C)NC1=O
GI50 [1]: 24 nM
GI50 (NCI-H460): 23 nM
GI50 (MCF7): 3.3 nM
GI50 [2]: 3.8 nM
GI50 (DU-145): 8.6 nM
GI50 (SF-268): 2 nM

CC(C)[C@@H]1NC(=O)[C@H](C)OC(=O)[C@@H](C(C)C)NC(=O)[C@@H](CC2CCCCC2)OC(=O)[C@H](C(C)C)NC(=O)[C@H](C)OC(=O)[C@@H](C(C)C)NC(=O)[C@@H](CC2CCCCC2)OC(=O)[C@H](C(C)C)NC(=O)[C@H](C)OC(=O)[C@@H](C(C)C)NC(=O)[C@@H](CC2CCCCC2)OC1=O
GI50 [1]: 392 nM
GI50 (NCI-H460): 314 nM
GI50 (MCF7): 141 nM
GI50 [2]: 141 nM
GI50 (DU-145): 173 nM
GI50 (SF-268): 63.6 nM

CC(C)[C@@H]1NC(=O)[C@H](C)OC(=O)[C@@H](C(C)C)NC(=O)[C@@H](CC2CCCCC2)OC(=O)[C@H]([C@@H](C)OC(C)(C)C)NC(=O)[C@H](C)OC(=O)[C@@H](C(C)C)NC(=O)[C@@H](CC2CCCCC2)OC(=O)[C@H](C(C)C)NC(=O)[C@H](C)OC(=O)[C@@H](C(C)C)NC(=O)[C@@H](CC2CCCCC2)OC1=O
GI50 [1]: 135 nM
GI50 (NCI-H460): 240 nM
GI50 (MCF7): 56.3 nM
GI50 [2]: 60 nM
GI50 (DU-145): 90 nM
GI50 (SF-268): 56.3 nM

CC(C)C[C@H]1OC(=O)[C@H](C(C)C)NC(=O)[C@H](C)OC(=O)[C@@H](C(C)C)NC(=O)[C@@H](CC(C)C)OC(=O)[C@H](C(C)C)NC(=O)[C@H](C)OC(=O)[C@@H](C(C)C)NC(=O)[C@@H](CC2CCCCC2)OC(=O)[C@H](Cc2ccc(O)cc2)NC(=O)[C@H](C)OC(=O)[C@@H](C(C)C)NC1=O
GI50 [1]: 4.8 nM
GI50 (NCI-H460): 3.2 nM
GI50 (MCF7): 0.88 nM
GI50 [2]: 1.7 nM
GI50 (DU-145): 4.3 nM
GI50 (SF-268): 2.4 nM

CC(C)C[C@H]1OC(=O)[C@H](C(C)C)NC(=O)[C@H](C)OC(=O)[C@@H](C(C)C)NC(=O)[C@@H](CC2CCCCC2)OC(=O)[C@H]([C@@H](C)O)NC(=O)[C@H](C)OC(=O)[C@@H](C(C)C)NC(=O)[C@@H](CC(C)C)OC(=O)[C@H](C(C)C)NC(=O)[C@H](C)OC(=O)[C@@H](C(C)C)NC1=O
GI50 at 48 h [3]: 3.35 nM
GI50 [1]: 3.2 nM
GI50 (NCI-H460): 3.3 nM
GI50 (MCF7): 1.5 nM
GI50 [2]: 1.7 nM
GI50 (DU-145): 2.5 nM
GI50 at 48 h [4]: 3.35 nM
GI50 (SF-268): 2.6 nM

CC(C)C[C@H]1OC(=O)[C@H](C(C)C)NC(=O)[C@H](C)OC(=O)[C@@H](C(C)C)NC(=O)[C@@H](CC2CCCCC2)OC(=O)[C@H]([C@@H](C)OC(=O)CCCN(C)C(=O)OCc2ccc(O[C@@H]3O[C@H](C(=O)O)[C@@H](O)[C@H](O)[C@H]3O)c([N+](=O)[O-])c2)NC(=O)[C@H](C)OC(=O)[C@@H](C(C)C)NC(=O)[C@@H](CC(C)C)OC(=O)[C@H](C(C)C)NC(=O)[C@H](C)OC(=O)[C@@H](C(C)C)NC1=O
GI50 at 48 h [3]: 30 nM
GI50 [1]: 120 nM
GI50 (NCI-H460): 42 nM
GI50 (MCF7): 18.6 nM
GI50 [2]: 24 nM
GI50 (DU-145): 78.1 nM
GI50 at 48 h [4]: 150 nM
GI50 (SF-268): 30 nM

CC(C)C[C@H]1OC(=O)[C@H](Cc2ccc(O)cc2)NC(=O)[C@H](C)OC(=O)[C@@H](C(C)C)NC(=O)[C@@H](CC(C)C)OC(=O)[C@H](C(C)C)NC(=O)[C@H](C)OC(=O)[C@@H](C(C)C)NC(=O)[C@@H](CC(C)C)OC(=O)[C@H](C(C)C)NC(=O)[C@H](C)OC(=O)[C@@H](C(C)C)NC1=O
GI50 [1]: 4.1 nM
GI50 (NCI-H460): 3 nM
GI50 (MCF7): 1.3 nM
GI50 [2]: 0.9 nM
GI50 (DU-145): 4.2 nM
GI50 (SF-268): 3.3 nM

CC[C@H](C)[C@H]1OC(=O)[C@H](C(C)C)NC(=O)[C@H](C)OC(=O)[C@@H](C(C)C)NC(=O)[C@@H]([C@@H](C)CC)OC(=O)[C@H](C(C)C)NC(=O)[C@H](C)OC(=O)[C@@H](C(C)C)NC(=O)[C@@H](CC(C)C)OC(=O)[C@H](C(C)C)NC(=O)[C@H](C)OC(=O)[C@@H](C(C)C)NC1=O
GI50 [1]: 0.29 nM
GI50 (NCI-H460): 0.39 nM
GI50 (MCF7): 0.27 nM
GI50 [2]: 0.23 nM
GI50 (DU-145): 0.75 nM
GI50 (SF-268): 1.6 nM

CC(C)C[C@H]1OC(=O)[C@H](C(C)C)NC(=O)[C@H](C)OC(=O)[C@@H](C(C)C)NC(=O)[C@@H](CC(C)C)OC(=O)[C@H](C(C)C)NC(=O)[C@H](C)OC(=O)[C@@H](C(C)C)NC(=O)[C@@H](CC(C)C)OC(=O)[C@H](C(C)C)NC(=O)[C@H](C)OC(=O)[C@@H](C(C)C)NC1=O
GI50 [1]: 0.69 nM
GI50 (NCI-H460): 0.61 nM
GI50 (MCF7): 0.095 nM
GI50 [2]: 0.14 nM
GI50 (DU-145): 0.36 nM
GI50 (SF-268): 0.18 nM

CC(C)[C@@H]1NC(=O)[C@H](C)OC(=O)[C@@H](C(C)C)NC(=O)[C@@H](CC2CCCCC2)OC(=O)[C@H](C(C)C)NC(=O)[C@H](C)OC(=O)[C@@H](C(C)C)NC(=O)[C@@H](CC2CCCCC2)OC(=O)[C@H](Cc2ccc(O)cc2)NC(=O)[C@H](C)OC(=O)[C@@H](C(C)C)NC(=O)[C@@H](CC2CCCCC2)OC1=O
GI50 [1]: 396 nM
GI50 (NCI-H460): 239 nM
GI50 (MCF7): 89.7 nM
GI50 [2]: 67.3 nM
GI50 (DU-145): 164 nM
GI50 (SF-268): 37.4 nM

CC(C)C[C@H]1OC(=O)[C@H](C(C)C)NC(=O)[C@H](C)OC(=O)[C@@H](C(C)C)NC(=O)[C@@H](CC2CCCCC2)OC(=O)[C@H]([C@@H](C)OC(C)(C)C)NC(=O)[C@H](C)OC(=O)[C@@H](C(C)C)NC(=O)[C@@H](CC(C)C)OC(=O)[C@H](C(C)C)NC(=O)[C@H](C)OC(=O)[C@@H](C(C)C)NC1=O
GI50 [1]: 18 nM
GI50 (NCI-H460): 7.2 nM
GI50 (MCF7): 0.79 nM
GI50 [2]: 1.9 nM
GI50 (DU-145): 5.6 nM
GI50 (SF-268): 3.2 nM

CC(C)C[C@H]1OC(=O)[C@H](C(C)C)NC(=O)[C@H](C)OC(=O)[C@@H](C(C)C)NC(=O)[C@@H](CC(C)C)OC(=O)[C@H]([C@@H](C)O)NC(=O)[C@H](C)OC(=O)[C@@H](C(C)C)NC(=O)[C@@H](CC(C)C)OC(=O)[C@H](C(C)C)NC(=O)[C@H](C)OC(=O)[C@@H](C(C)C)NC1=O
GI50 [1]: 3.5 nM
GI50 (NCI-H460): 2.8 nM
GI50 (MCF7): 1.9 nM
GI50 [2]: 2.9 nM
GI50 (DU-145): 5.2 nM
GI50 (SF-268): 2.7 nM

CC(C)[C@@H]1NC(=O)[C@H](C)OC(=O)[C@@H](C(C)C)NC(=O)[C@@H](CC2CCCCC2)OC(=O)[C@H](C(C)C)NC(=O)[C@H](C)OC(=O)[C@@H](C(C)C)NC(=O)[C@@H](CC2CCCCC2)OC(=O)[C@H](Cc2ccc(OC(C)(C)C)cc2)NC(=O)[C@H](C)OC(=O)[C@@H](C(C)C)NC(=O)[C@@H](CC2CCCCC2)OC1=O
GI50 [1]: > 717 nM
GI50 (NCI-H460): > 717 nM
GI50 (MCF7): > 717 nM
GI50 [2]: > 717 nM
GI50 (DU-145): > 717 nM
GI50 (SF-268): > 717 nM

CC(C)[C@@H]1NC(=O)[C@H](C)OC(=O)[C@@H](C(C)C)NC(=O)[C@@H](CC2CCCCC2)OC(=O)[C@H]([C@@H](C)O)NC(=O)[C@H](C)OC(=O)[C@@H](C(C)C)NC(=O)[C@@H](CC2CCCCC2)OC(=O)[C@H](C(C)C)NC(=O)[C@H](C)OC(=O)[C@@H](C(C)C)NC(=O)[C@@H](CC2CCCCC2)OC1=O
GI50 [1]: 24 nM
GI50 (NCI-H460): 16 nM
GI50 (MCF7): 2.4 nM
GI50 [2]: 3.4 nM
GI50 (DU-145): 3.9 nM
GI50 (SF-268): 3.4 nM
